Variants at the floor of the assay were thinned out.

To fix the notation:
B1: tRNA (parent)
chain: GUUCCGUUGGCGUAAUGGUAACGCGUCUCCCUCCUAAGGAGAAGACUGCGGGUUCGAGUCCCGUACGGAACG

The variants in this data set derive from B1. The experiment in a line: yeast fitness relative to wild type (ratio to wild type); higher = fitter; tRNA-Arg(CCU), competitive growth, 37 C, YPD. Put shortly:
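Gene amplicons from the start population and from each of six end populations were read by 100-nucleotide paired-end sequencing. Those end populations came from pooled Saccharomyces cerevisiae strains carrying tRNA-Arg(CCU) gene variants at the native locus, competed in YPD at 37°C for 24 hours. Fitness relative to wild type was worked out from changes in genotype frequencies. Genotypes needed ≥ 100 starting reads, and estimates < 0.5 were set to 0.5.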
GUUCCGUUGGCGUAAUGGUAACGCGUCUCCCUCCUAAGGAGAUGACUGCGGGUUCGAGCCCCGUACGGAACG: the yeast fitness came out at 1.02.

Consider GUCCCGUUGGCGUAAUGGUACCGCGUCUCCCUCCUAAGGAGAAGACUGCGGGUUCGAGUCCCGUACGGAACG, for which the yeast fitness amounted to 0.831.

For GUUCCGUUGGCGUAAUGGUCAUGCGUCUCCCUCCUAAGGAGAAGACUGCGGGUUCGAGUCGCGUACGGAACG, the yeast fitness was at most 0.5.

GUUCCGUUGGCGUAAUGGUAACGCGUCUACCUUCUAAGGAGAAGACUGCGGGUUCGAGUCCCGUACGGAACG: the yeast fitness is at most 0.5.

With GUUCUGUUGGCGUAAUGCUAACGCGUCUCCCUCCUAAGGAGAAGACUGUGGGUGCGAGUCCCGUACGGAACG, the yeast fitness is at most 0.5.

In the case of GUUCCGUUGGCGAAAUGGUACCGCGUCUCCCUCCCAAGAAGCGGAUUGCGGGUUCGAGUCCCGUCCGGAACG, the yeast fitness was determined as 0.55.

Turning to GUCCCGUAGGCGUAAUGGAAACGCGUCUCCCUCCUAAGGAGAAGACUGCGGGUGCGAGUCCCGUACGGAACG, the yeast fitness was at most 0.5.

Regarding GUUCCGUUGGAGUAAUGGUAACGCGUCUCCGUCCUAAGGAGUAGACUGCGGGUUCGAGUCCUGAACGGAACG, the yeast fitness is at most 0.5.

For the variant GUUCCGUUGGCGUAAUGGUAAGGCGUCUCCCUCCUAAGGAGAAGACUGCGGGUUUGAGUCCCGUACGGAACG, the yeast fitness amounted to 0.739.

With GUUCCGUUGGCGUAAUGGUAACGCGUCUCGCUCCUAAGGAAAAGACUGCGGGUUCGAGUCCCGUGCGGAACG, the yeast fitness was at most 0.5.

GUUCCGUUGGCGUAAUGGUAACGCGUCUCCCUCCUAAGGAGAAGUCUGCGGGUUCGAGUCCCGUAUGGAACG: the yeast fitness was found to be 0.979.

As for GUUCCGUUGGCGUAAUGGUAACGCGUCUGCCUCCUAAGGAGAAGACUGGCGGUUCGAGUCCGGUACGGUACG, the yeast fitness amounted to 0.506.

GUUCCGUUGGCGUAAUGGUAACGAGUCUCCCUCCUAAGGUGAAGACUGUGGGUUCGAGUCCAGUAAGGAACG: the yeast fitness was at most 0.5.

Regarding GUUCCGUUAGCGUAAUGGUAACGCGUCUCCCUCCUAAGGGGAAGACUGCGGGUUCGAGUCCCGUACGGAACG, the yeast fitness was determined as 0.918.

Regarding GUUCCGCUGGCGUAAUGGUAACGCGUCUCCCUCCCAAGGAGAAGACUGCGGGUUCGAGUCCCGUACGGAACG, the yeast fitness was found to be 0.86.

Turning to GUUCCGUUGGCGUGAUGGUAACGCGUCUCCCUGCUAAGGAGAAGACUGCGGGUUCGAGUCCCGUACGGAUCG, the yeast fitness amounted to 0.545.

Regarding GUUCCAUUGGCGUAAUAGUAACGCGUCUCCCUCCUAACGAGAAGACUGCGGGUUCGAGUCCCGUACGGAACG, the yeast fitness was 0.708.

For GUUCCGUUGGCGUAAUGGUAACGCGUCUCCCUCCUAAGGAGAAGUCUGCGGGUUCGGGCCCCGUACGGAACG, the yeast fitness is 0.597.

Consider GUUCCGUUGGCGUAAUGGUAACGCGUUUUCCUCCUAAGGAGAAGACUGCGGGUUAGAAUCCCGUACGGAACG, for which the yeast fitness is at most 0.5.

GUUCCGUUGGCGUAAUGGUAACGCGUCUCCCCCCUAAGGAGAAGACUCCGGGUUCAAGUCCCGUACGGAACG: the yeast fitness is at most 0.5.

As to GUUCCGUUGGCGUAAUAGUAAAGCGUCUCCCUCCUAAGGAGAAGCUUGCGGGUUCGAGUCCCGUACGGAACG, the yeast fitness came out at 0.578.

Regarding GUUCCGUUGGCGUAAUGGCAACGCGUCUCCCUCUUAAGGAGAUGACUGCGGCUUCGAGUCCCGUACGGAACG, the yeast fitness was at most 0.5.

As to GUUCCGUUGGCGUAAUGGUUACGCGUCUCCCUCCUAAGGAGAAGACUGCGGGUUGGACUCCCGUACGGAACG, the yeast fitness is at most 0.5.

On to GUUCCGUUGGGGUAAUGGUGACGCGUCUCCCUCCUAAGGAGAUGACAGCGGGUUCGAGUCCCGUUCCGAACG, for which the yeast fitness was at most 0.5.

As for GUUCCGUUGGCGUAAUGGUAACGCGUCUCCCUCCUAAGGAGAAGACUGCGGGAUCGAGUCCCGUACAGAACG, the yeast fitness was 0.686.

With GUUCUGUUAGCGUAAUGGUAACGCGUCUCCCUCCUAAGAAGAAGACUACGGGUUCGUGUCCCGUACGGAACG, the yeast fitness is at most 0.5.

In the case of GUUCCGUUGGCGUAAUGGUAAGGCGUCUCCCUCCUAAGGAGAAGUCUCGGGGUUCGAGUCCCGUACGGAACG, the yeast fitness is at most 0.5.

As to GUUCUGUUGGCGUAAUGGUAACGCGUCUCCCUCCUAAGGAGAAGACUGCCGGUCCGAGUCCCGUACGGAACG, the yeast fitness was at most 0.5.

Take GUUCCGUUGGCGUGAUGGUAACGCGUCUCUCUCCUAAGGAGAAGACUGCGGGUUCGAGUCCCGUACGGAACG: the yeast fitness stood at 0.81.

Take GUUCCGUUGGAGUAAUGGUAACGCGUCUCUCUCCUAAGGAGCAGACUGCGGGUUCGAGUCCCGUACGGAACG: the yeast fitness is at most 0.5.

For GUUCAGUUGGCGUAAUGGAAACGCGUCUCCCUCCUAAGGAGAAGACUGCGGGUUCGAGUCCCGUCCGGAACG, the yeast fitness is 0.538.

As to GUUCCGUUGGCGUAAUGGUAACGCGUCUUCCCCCUAAGGAGAAGACUGCGGGUUCGAGUCCUGUACGGAUCG, the yeast fitness is at most 0.5.

Regarding GGUCCGUUGGGGUAAUGGUAACGCGUCUCCCUCCUAAGGAGAAGACUGCGGGUUCGAGUCCCGUACGGAACG, the yeast fitness came to 0.703.

Regarding GUUCCGUUGGCGUAUUGGUAACGCGUCUCCCUCCUAAGGAGAAGAAUGCGGGUUCGAGUCCCGUACGUACCG, the yeast fitness was at most 0.5.

For the variant GUUCAGUUGGCGUAAUGGGAACGCGUCUCCCUCCUAAGGAGAAGACUGCGGGUUCGAGUCCCGUACGGAACG, the yeast fitness turned out to be 0.731.

As to GUUCCAUUGGCGUAAUGGUAACGCGUCUCCCUCCUAAGCAGAAGACUGCGGGUUCGAGUCCCAUACGGAACG, the yeast fitness is at most 0.5.

Consider GUUCUGUUGGCGUAAUGGUAACGCGUCUCCCUUCUAAGGAGAAGACUGCGGGUUCGAGUCCCGUGCGGAACG, for which the yeast fitness was determined as 0.63.

For the variant GUUCCGUUGGCGUAAUGGUAACGCGUCUCCCUUCUUAGGAGACGACUGCGGGUUCGAGUCCCGUACGGCACG, the yeast fitness is 0.674.

The record behind these values is the RNAGym collection of RNA variant scans (doi:10.1126/science.aae0568).
